How the values were obtained:
MCF7 = assay: Cytotoxicity against human MCF7 cells after 72 hrs by MTT assay; type: functional, cell-based; conditions: MCF7, 72 h
How it was run: (§1)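 Lines kept in RPMI-1640 with 10% FBS. Cells were seeded at 2×10³ per well and allowed to attach for 24 h at 37 °C. Medium was then replaced with medium holding serial dilutions from 100 mM DMSO stocks, with 0.1% DMSO as negative control, for 72 h at 37 °C. […] IC50 was fitted from the concentration series as the mean ± SD of three independent experiments run in duplicate.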

MDA-MB-231 = assay: Cytotoxicity against human MDA-MB-231 cells after 72 hrs by MTT assay; type: functional, cell-based; conditions: MDA-MB-231, 72 h; how it was run: as §1
BT-549 = assay: Cytotoxicity against human BT549 cells after 72 hrs by MTT assay; type: functional, cell-based; conditions: BT-549, 72 h; how it was run: as §1
T47D = assay: Cytotoxicity against human T47D cells after 72 hrs by MTT assay; type: functional, cell-based; how it was run: as §1
MDA-MB-468 = assay: Cytotoxicity against human MDA-MB-468 cells after 72 hrs by MTT assay; type: functional, cell-based; conditions: MDA-MB-468, 72 h; how it was run: as §1
Hs-578T = assay: Cytotoxicity against human Hs578T cells after 72 hrs by MTT assay; type: functional, cell-based; how it was run: as §1
Tubulin (Sus scrofa) = Tubulin (Sus scrofa) (UniProt P02554+P02550); assay: Inhibition of pig brain tubulin polymerization at 10 uM by spectrophotometric analysis relative to control
Sequence of Tubulin (Sus scrofa) (P02550 whole entry, looked up): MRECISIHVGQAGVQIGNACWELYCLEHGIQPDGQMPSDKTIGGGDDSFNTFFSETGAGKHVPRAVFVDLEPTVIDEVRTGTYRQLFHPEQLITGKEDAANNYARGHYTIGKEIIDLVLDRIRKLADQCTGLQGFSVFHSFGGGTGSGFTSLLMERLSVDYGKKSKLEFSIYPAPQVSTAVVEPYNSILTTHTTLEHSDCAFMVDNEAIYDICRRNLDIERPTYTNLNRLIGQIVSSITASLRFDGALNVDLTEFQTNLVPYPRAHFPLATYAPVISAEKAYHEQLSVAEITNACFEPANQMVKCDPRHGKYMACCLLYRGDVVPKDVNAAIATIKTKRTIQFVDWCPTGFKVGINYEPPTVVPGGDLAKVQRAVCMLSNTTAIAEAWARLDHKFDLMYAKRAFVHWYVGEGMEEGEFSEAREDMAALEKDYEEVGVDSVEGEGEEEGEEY
Sequence of Tubulin (Sus scrofa) (P02554 whole entry, looked up): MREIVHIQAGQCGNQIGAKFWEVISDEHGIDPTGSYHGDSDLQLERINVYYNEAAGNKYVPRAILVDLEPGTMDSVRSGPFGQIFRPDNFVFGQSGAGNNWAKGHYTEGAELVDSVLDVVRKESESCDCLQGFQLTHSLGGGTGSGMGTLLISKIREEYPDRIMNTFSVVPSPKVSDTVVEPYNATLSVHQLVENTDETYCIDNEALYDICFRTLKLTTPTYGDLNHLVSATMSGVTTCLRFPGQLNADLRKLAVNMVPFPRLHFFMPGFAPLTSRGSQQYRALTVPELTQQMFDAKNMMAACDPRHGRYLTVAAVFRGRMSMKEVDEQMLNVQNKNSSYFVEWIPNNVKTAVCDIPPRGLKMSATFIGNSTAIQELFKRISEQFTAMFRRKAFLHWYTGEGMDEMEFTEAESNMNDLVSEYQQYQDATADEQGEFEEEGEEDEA
How it was run: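 Tubulin polymerization inhibition was measured with compounds at a final concentration of 10 µM.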

COc1cc(C(=O)Nc2c(C(=O)c3ccc(Br)cc3)[nH]c3ccccc23)cc(OC)c1OC
IC50 (MCF7): 7.14 µM
IC50 (MDA-MB-231): 6.47 µM
IC50 (BT-549): 10.3 µM
IC50 (T47D): 9.55 µM
IC50 (MDA-MB-468): 7.87 µM
IC50 (Hs-578T): 7.52 µM
inhibition (Tubulin (Sus scrofa)): 37%

COc1cc(C(=O)Nc2c(C(=O)c3ccc(Cl)cc3)[nH]c3cc(C)ccc23)cc(OC)c1OC
IC50 (MCF7): 3.85 µM
IC50 (MDA-MB-231): 3.22 µM
IC50 (BT-549): 4.81 µM
IC50 (T47D): 6.25 µM
IC50 (MDA-MB-468): 4.12 µM
IC50 (Hs-578T): 3.59 µM
inhibition (Tubulin (Sus scrofa)): 15%

COc1ccc(C(=O)c2[nH]c3cc(Cl)ccc3c2NC(=O)c2cc(OC)c(OC)c(OC)c2)cc1O
IC50 (MCF7): 32.6 µM
IC50 (MDA-MB-231): 22.2 µM
IC50 (BT-549): 7.48 µM
IC50 (T47D): 9.28 µM
IC50 (MDA-MB-468): 23.2 µM
IC50 (Hs-578T): 4.35 µM
inhibition (Tubulin (Sus scrofa)): 30%

COc1cc(C(=O)Nc2c(C(=O)c3ccc(C)cc3)[nH]c3cc(Cl)ccc23)cc(OC)c1OC
IC50 (MCF7): 34.3 µM
IC50 (MDA-MB-231): 33.6 µM
IC50 (BT-549): 25.1 µM
IC50 (T47D): 16.6 µM
IC50 (MDA-MB-468): 5.79 µM
IC50 (Hs-578T): 14.2 µM
inhibition (Tubulin (Sus scrofa)): 36%

COc1cc(C(=O)Nc2c(C(=O)c3ccc(F)cc3)[nH]c3ccccc23)cc(OC)c1OC
IC50 (MCF7): 77.9 µM
IC50 (MDA-MB-231): 50.8 µM
IC50 (BT-549): 42.6 µM
IC50 (T47D): 60.9 µM
IC50 (MDA-MB-468): > 100 µM
IC50 (Hs-578T): > 100 µM

COc1ccc(C(=O)c2[nH]c3cc(OC)ccc3c2NC(=O)c2cc(OC)c(OC)c(OC)c2)cc1
IC50 (MCF7): 79.3 µM
IC50 (MDA-MB-231): 48.8 µM
IC50 (BT-549): 18.2 µM
IC50 (T47D): 6.3 µM
IC50 (MDA-MB-468): 26.4 µM
IC50 (Hs-578T): 10.4 µM
inhibition (Tubulin (Sus scrofa)): 25%

COc1cc(C(=O)Nc2c(C(=O)c3cccs3)[nH]c3cc(Cl)ccc23)cc(OC)c1OC
IC50 (MCF7): 47.5 µM
IC50 (MDA-MB-231): > 100 µM
IC50 (BT-549): 37.5 µM
IC50 (T47D): 31.4 µM
IC50 (MDA-MB-468): 15.3 µM
IC50 (Hs-578T): 49.2 µM

COc1ccc2c(NC(=O)c3cc(OC)c(OC)c(OC)c3)c(C(=O)c3ccc(C)cc3)[nH]c2c1
IC50 (MCF7): > 100 µM
IC50 (MDA-MB-231): > 100 µM
IC50 (BT-549): > 100 µM
IC50 (T47D): > 100 µM
IC50 (MDA-MB-468): > 100 µM
IC50 (Hs-578T): > 100 µM

COc1cc(C(=O)Nc2c(C(=O)c3ccc(F)cc3)[nH]c3cc(C)ccc23)cc(OC)c1OC
IC50 (MCF7): 8.89 µM
IC50 (MDA-MB-231): 5.17 µM
IC50 (BT-549): 8.66 µM
IC50 (T47D): 5.72 µM
IC50 (MDA-MB-468): 6.16 µM
IC50 (Hs-578T): 8.95 µM
inhibition (Tubulin (Sus scrofa)): 17%

COc1cc(C(=O)Nc2c(C(=O)c3ccc(C)cc3)[nH]c3cc(C)ccc23)cc(OC)c1OC
IC50 (MCF7): 69.5 µM
IC50 (MDA-MB-231): 33.4 µM
IC50 (BT-549): 69.8 µM
IC50 (T47D): 40.2 µM
IC50 (MDA-MB-468): 75.1 µM
IC50 (Hs-578T): 43.7 µM

COc1cc(C(=O)Nc2c(C(=O)c3ccccc3)[nH]c3cc(Cl)ccc23)cc(OC)c1OC
IC50 (MCF7): 51.8 µM
IC50 (MDA-MB-231): 32.7 µM
IC50 (BT-549): 26.9 µM
IC50 (T47D): 45.5 µM
IC50 (MDA-MB-468): 11 µM
IC50 (Hs-578T): > 100 µM
inhibition (Tubulin (Sus scrofa)): 41%

COc1cc(C(=O)Nc2c(C(=O)c3ccc(C)cc3)[nH]c3ccccc23)cc(OC)c1OC
IC50 (MCF7): 50 µM
IC50 (MDA-MB-231): 12.6 µM
IC50 (BT-549): 17.1 µM
IC50 (T47D): 20.1 µM
IC50 (MDA-MB-468): 14.5 µM
IC50 (Hs-578T): 50.5 µM

COc1cccc(C(=O)c2[nH]c3ccccc3c2NC(=O)c2cc(OC)c(OC)c(OC)c2)c1
IC50 (MCF7): > 100 µM
IC50 (MDA-MB-231): > 100 µM
IC50 (BT-549): 65.5 µM
IC50 (T47D): 53.4 µM
IC50 (MDA-MB-468): > 100 µM
IC50 (Hs-578T): 9.06 µM

COc1cc(C(=O)Nc2c(C(=O)c3ccc(-c4ccccc4)cc3)[nH]c3cc(C)ccc23)cc(OC)c1OC
IC50 (MCF7): > 100 µM
IC50 (MDA-MB-231): 18.2 µM
IC50 (BT-549): > 100 µM
IC50 (T47D): > 100 µM
IC50 (MDA-MB-468): > 100 µM
IC50 (Hs-578T): > 100 µM

COc1ccc(C(=O)c2[nH]c3cc(Cl)ccc3c2NC(=O)c2cc(OC)c(OC)c(OC)c2)cc1
IC50 (MCF7): 17.6 µM
IC50 (MDA-MB-231): 9.17 µM
IC50 (BT-549): 11.1 µM
IC50 (T47D): 11.1 µM
IC50 (MDA-MB-468): 8.61 µM
IC50 (Hs-578T): 15.9 µM
inhibition (Tubulin (Sus scrofa)): 47%

COc1cc(C(=O)Nc2c(C(=O)c3ccccc3)[nH]c3ccccc23)cc(OC)c1OC
IC50 (MCF7): > 100 µM
IC50 (MDA-MB-231): 17.2 µM
IC50 (BT-549): > 100 µM
IC50 (T47D): > 100 µM
IC50 (MDA-MB-468): > 100 µM
IC50 (Hs-578T): > 100 µM

COc1cc(C(=O)Nc2c(C(=O)c3cccc(Br)c3)[nH]c3cc(Cl)ccc23)cc(OC)c1OC
IC50 (MCF7): 23 µM
IC50 (MDA-MB-231): 26.8 µM
IC50 (BT-549): 8.42 µM
IC50 (T47D): 14.1 µM
IC50 (MDA-MB-468): 20.8 µM
IC50 (Hs-578T): 4.1 µM
inhibition (Tubulin (Sus scrofa)): 25%

COc1ccc(C(=O)c2[nH]c3ccccc3c2NC(=O)c2cc(OC)c(OC)c(OC)c2)cc1
IC50 (MCF7): 10.7 µM
IC50 (MDA-MB-231): 35 µM
IC50 (BT-549): 10.4 µM
IC50 (T47D): 5.56 µM
IC50 (MDA-MB-468): 7.09 µM
IC50 (Hs-578T): > 100 µM
inhibition (Tubulin (Sus scrofa)): 20%

COc1cc(C(=O)Nc2c(C(=O)c3cccs3)[nH]c3cc(C)ccc23)cc(OC)c1OC
IC50 (MCF7): > 100 µM
IC50 (MDA-MB-231): > 100 µM
IC50 (BT-549): > 100 µM
IC50 (T47D): > 100 µM
IC50 (MDA-MB-468): > 100 µM
IC50 (Hs-578T): > 100 µM

COc1cc(C(=O)Nc2c(C(=O)c3ccc(-c4ccccc4)cc3)[nH]c3ccccc23)cc(OC)c1OC
IC50 (MCF7): > 100 µM
IC50 (MDA-MB-231): > 100 µM
IC50 (BT-549): > 100 µM
IC50 (T47D): > 100 µM
IC50 (MDA-MB-468): > 100 µM
IC50 (Hs-578T): 22.2 µM

COc1cc(C(=O)Nc2c(C(=O)c3ccc(F)cc3)[nH]c3cc(Cl)ccc23)cc(OC)c1OC
IC50 (MCF7): 61.1 µM
IC50 (MDA-MB-231): 46.6 µM
IC50 (BT-549): 35.5 µM
IC50 (T47D): 76.2 µM
IC50 (MDA-MB-468): > 100 µM
IC50 (Hs-578T): > 100 µM

COc1cccc(C(=O)c2[nH]c3cc(Cl)ccc3c2NC(=O)c2cc(OC)c(OC)c(OC)c2)c1
IC50 (MCF7): > 100 µM
IC50 (MDA-MB-231): > 100 µM
IC50 (BT-549): > 100 µM
IC50 (T47D): 52.4 µM
IC50 (MDA-MB-468): > 100 µM
IC50 (Hs-578T): > 100 µM

COc1cc(C(=O)Nc2c(C(=O)c3ccc(F)c(F)c3)[nH]c3cc(Cl)ccc23)cc(OC)c1OC
IC50 (MCF7): 10.1 µM
IC50 (MDA-MB-231): > 100 µM
IC50 (BT-549): 51.2 µM
IC50 (T47D): > 100 µM
IC50 (MDA-MB-468): > 100 µM
IC50 (Hs-578T): 64.6 µM

COc1cc(C(=O)Nc2c(C(=O)c3ccco3)[nH]c3cc(Cl)ccc23)cc(OC)c1OC
IC50 (MCF7): > 100 µM
IC50 (MDA-MB-231): > 100 µM
IC50 (BT-549): > 100 µM
IC50 (T47D): > 100 µM
IC50 (MDA-MB-468): > 100 µM
IC50 (Hs-578T): > 100 µM

COc1cc(C(=O)Nc2c(C(=O)c3cccs3)[nH]c3ccccc23)cc(OC)c1OC
IC50 (MCF7): > 100 µM
IC50 (MDA-MB-231): > 100 µM
IC50 (BT-549): > 100 µM
IC50 (T47D): > 100 µM
IC50 (MDA-MB-468): > 100 µM
IC50 (Hs-578T): 29.6 µM

COc1ccc2c(NC(=O)c3cc(OC)c(OC)c(OC)c3)c(C(=O)c3ccccc3)[nH]c2c1
IC50 (MCF7): > 100 µM
IC50 (MDA-MB-231): > 100 µM
IC50 (BT-549): > 100 µM
IC50 (T47D): > 100 µM
IC50 (MDA-MB-468): > 100 µM
IC50 (Hs-578T): > 100 µM

COc1cc(C(=O)Nc2c(C(=O)c3ccc4ccccc4c3)[nH]c3cc(C)ccc23)cc(OC)c1OC
IC50 (MCF7): > 100 µM
IC50 (MDA-MB-231): > 100 µM
IC50 (BT-549): 39.8 µM
IC50 (T47D): > 100 µM
IC50 (MDA-MB-468): > 100 µM
IC50 (Hs-578T): 53.3 µM

COc1cc(C(=O)Nc2c(C(=O)c3ccccc3)[nH]c3cc(C)ccc23)cc(OC)c1OC
IC50 (MCF7): 32.7 µM
IC50 (MDA-MB-231): 16.6 µM
IC50 (BT-549): 42.3 µM
IC50 (T47D): > 100 µM
IC50 (MDA-MB-468): > 100 µM
IC50 (Hs-578T): 49.1 µM

— ChEMBL document CHEMBL4382246, “Synthesis, biological evaluation, and molecular docking investigation of 3-amidoindoles as potent tubulin polymerization inhibitors” (Eur J Med Chem, 2019)
